Hits are enriched below; roughly 4.3% of the tested compounds scored in any of these assays.
RBBP9 inhibitor – human RBBP9 inhibitors, primary screen, biochemical, fluorescence polarization, FP-Rh probe, HTS; Serine hydrolase RBBP9 (Homo sapiens), O75884; recombinant RBBP9; inhibition, % at 7.94 µM; 0.2% of 220,000 active; AID 1515, 2009;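 active means inhibition above the campaign mean of all tested compounds plus 3 SD, cut at about 14% in these data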
Target sequence (O75884 whole entry, looked up): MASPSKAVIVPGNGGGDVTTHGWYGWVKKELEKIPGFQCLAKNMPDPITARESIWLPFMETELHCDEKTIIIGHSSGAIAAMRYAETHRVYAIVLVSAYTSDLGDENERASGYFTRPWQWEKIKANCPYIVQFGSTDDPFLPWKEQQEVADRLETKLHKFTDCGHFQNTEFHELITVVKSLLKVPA
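Measured by – fluorescence polarization · Test system – RBBP9 protein · Input – 2.5 µM RBBP9 dispensing solution, before mixing · Measure – percent inhibition from mP, scaled between DMSO and no-protein wells · Benchmarks – DMSO-treated enzyme wells and wells lacking RBBP9 · Times – preincubation 30 min plus labeling 45 min at 25 °C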
PREPL inhibitor – PREPL enzyme inhibitors, primary screen, biochemical, fluorescence polarization; Prolyl endopeptidase-like (Homo sapiens), Q4J6C6; recombinant PREPL, fluorescence polarization activity-based probe; inhibition, % at 5.96 µM; 0.68% of 320,000 active; in the data active means inhibition above about 43%
Rin1-Abl PPI inh – inhibitors of Rin1-Abl protein binding, primary screen, biochemical, TR-FRET | inhibition, % at 7.35 µM | AID 588664, 2011 | 0.4% of 360,000 active; in the data active means inhibition above about 5%, passing the limit was not always enough
UBC13 inh – UBC13 polyubiquitin chain formation inhibitors, primary screen, biochemical, TR-FRET, uHTS; inhibition, % at 20 µM; 0.47% of 330,000 active; Ubiquitin-conjugating enzyme E2 N (Homo sapiens), P61088; in the data active means inhibition above about 45%, passing the limit was not always enough
Target sequence (P61088 whole entry, looked up): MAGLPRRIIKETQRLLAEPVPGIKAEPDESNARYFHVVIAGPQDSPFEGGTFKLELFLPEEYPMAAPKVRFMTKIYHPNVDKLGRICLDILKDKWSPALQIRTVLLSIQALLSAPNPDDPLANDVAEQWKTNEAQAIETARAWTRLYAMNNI
UBC9 SUMO inh – inhibitors of in vitro SUMOylation cascade, primary screen, biochemical, HTRF, uHTS; inhibition, % at 35 µM; SUMO-conjugating enzyme UBC9 (Homo sapiens), P63279; 0.36% of 290,000 active; HTRF SUMOylation assay, SAE1/SAE2 + UBC9; AID 2006, 2009; in the data active means inhibition above about 50%, passing the limit was not always enough
Target sequence (P63279 whole entry, looked up): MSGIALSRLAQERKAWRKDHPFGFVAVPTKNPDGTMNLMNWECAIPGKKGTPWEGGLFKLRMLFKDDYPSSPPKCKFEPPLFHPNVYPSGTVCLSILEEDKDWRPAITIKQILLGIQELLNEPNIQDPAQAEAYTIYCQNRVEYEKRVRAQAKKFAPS
ALR H2O2 inh – inhibitors of human ALR sulfhydryl oxidase, primary screen, biochemical, H2O2 detection, HRP-luminol luminescence, single point; FAD-linked sulfhydryl oxidase ALR (Homo sapiens), P55789; purified ALR, DTT oxidation; inhibition, % (test concentration not listed); 3.8% of 290,000 active; AID 485317, 2010;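 active means mean replicate inhibition above about 79%, with every replicate also reaching it, limit read from the data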
Of the large screens only hits and unclear results are named; the others gave an inactive call.

C#CCOCCOCCOCCNc1nc(N2CCN(C(=O)[C@H]([C@@H](C)CC)n3cc([C@@H](N)CO)nn3)CC2)nc(N2CCN(C(=O)[C@H](Cc3ccc(O)cc3)n3cc([C@@H](N)CC(C)C)nn3)CC2)n1	none
Cn1ccnc1SCC(=O)Nc1ccc2c(c1)OCO2	ALR H2O2 inh 90
CC(=O)Nc1ccc(-c2csc(N/N=C\c3ccncc3)n2)cc1	ALR H2O2 inh 99
Cc1ccc(N=c2sc(C)c(C)n2C)cc1	ALR H2O2 inh 99.2
Cc1c(Cl)cccc1NC(=S)Nc1ccc2[nH]c(=O)[nH]c2c1	ALR H2O2 inh 95
OC(c1ccccn1)(c1ccccn1)c1ccccn1	none
N#Cc1c(N)nc(N)nc1Nc1ccc(Br)cc1	none (no result: ALR H2O2 inh)
CC1Cc2ccccc2N1Cc1cccc(S(=O)(=O)N(C)C)c1 (stereo unspecified)	ALR H2O2 inh 99 (no result: RBBP9 inhibitor)
O=C(CNc1cccc(S(=O)(=O)N2CCCCCC2)c1)Nc1cccc([N+](=O)[O-])c1	none (no result: RBBP9 inhibitor, UBC9 SUMO inh, ALR H2O2 inh)
O=C(NNC(=O)c1cc(Br)ccc1O)c1csc(N2CCOCC2)n1	Rin1-Abl PPI inh 10.5 (no result: RBBP9 inhibitor, UBC9 SUMO inh, ALR H2O2 inh)
Cn1c(SCC(=O)c2cc(Cl)c(Cl)s2)nnc1-c1ccco1	ALR H2O2 inh 98
CC(C)(C)OC(=O)N1CCC2(CC1)Oc1ccc(F)cc1C(=O)C21CC(c2ccc(Cl)cc2)=NO1 (stereo unspecified)	none (no result: RBBP9 inhibitor, Rin1-Abl PPI inh, UBC9 SUMO inh)
O=[N+]([O-])c1ccc2[nH]c(O)c(N=NC(=S)Nc3cccnc3)c2c1	UBC13 inh inconclusive (no result: UBC9 SUMO inh)
O=C(CCc1ccc(CCC(=O)c2cccs2)s1)c1cccs1	ALR H2O2 inh 92.4
Nn1cnnc1SCC(=O)Nc1ccc2c(c1)OCO2	none
Cc1cc(F)ccc1S(=O)(=O)Nc1ccc(O)c(Sc2ncn[nH]2)c1	ALR H2O2 inh 99 (no result: RBBP9 inhibitor)
CCOC(=O)C(CCCCCOc1ccccc1[N+](=O)[O-])C(=O)OCC	none
CCOc1ccc(NC(=O)CSc2nccn2C)cc1	ALR H2O2 inh 99
O=c1[nH]c2ccccc2nc1Cc1ccc([N+](=O)[O-])cc1	ALR H2O2 inh 95.4 (no result: RBBP9 inhibitor)
COc1ccc(C2=NC(c3ccccc3)CO2)cc1 (stereo unspecified)	none (no result: Rin1-Abl PPI inh)
Cc1ccc(S(=O)(=O)Cn2nnnc2C(CC(C)C)N2CCN(C3CCCC3)CC2)cc1 (stereo unspecified)	none (no result: RBBP9 inhibitor)
C=CCn1c(-c2cc(-c3ccccc3)sc2N)n[nH]c1=S	ALR H2O2 inh 92.9
C/C(=N\Nc1cccc([N+](=O)[O-])c1)c1cc2ccccc2o1	none
CCOC(=O)CCc1c(C)c2ccc(O)cc2oc1=O	ALR H2O2 inh 81
CCc1c(O)nc(SCC(=O)Nc2ccc(OC)cc2)n(C2CCCCC2)c1=O	ALR H2O2 inh 99
CCn1cnc2scc(-c3ccc(OC)cc3)c2c1=O	none (no result: RBBP9 inhibitor)
CC(=O)Nc1ccc(NCCc2cccs2)cc1	none (no result: RBBP9 inhibitor, PREPL inhibitor, UBC13 inh, UBC9 SUMO inh, ALR H2O2 inh)
CCCc1[nH]nc2c1C(c1ccc(OCCN3CCOCC3)c(OC)c1)C(C#N)=C(N)O2 (stereo unspecified)	none
CN1C(=O)CC(NNC(=O)c2ccc(Cl)cc2)C1=O (stereo unspecified)	ALR H2O2 inh 90
CN(C)/C=C1\C(=O)Oc2ccccc2C1=O	none (no result: RBBP9 inhibitor, UBC9 SUMO inh)
Cc1onc(-c2ccccc2)c1C(=O)Nc1nncs1	none (no result: RBBP9 inhibitor)
CCCC1CCC(c2ccc(/C(N)=N/O)cc2)CC1 (stereo unspecified)	ALR H2O2 inh 94
OC(CNCc1ccccc1)Cn1ccc2ccccc21 (stereo unspecified)	none
O=c1[nH]c2ccc(NCc3ccc(F)cc3)cc2[nH]1	ALR H2O2 inh 100 (no result: RBBP9 inhibitor)
CCCn1cnc2cc(NCc3cccc(OC)c3)ccc21	ALR H2O2 inh 95
O=C(CN(Cc1ccco1)C(=O)c1cccc(F)c1)Nc1ccccc1C(F)(F)F	none (no result: RBBP9 inhibitor, UBC13 inh, UBC9 SUMO inh)
CC(=O)Nc1c(O)nc(SCC(=O)N2CCCCC2)[nH]c1=O	none (no result: RBBP9 inhibitor, UBC9 SUMO inh, ALR H2O2 inh)
CCN(CC)c1ccc(C2C(C(=O)OCCOC)=C(C)NC3=C2C(=O)CC(C)(C)C3)cc1 (stereo unspecified)	ALR H2O2 inh 99
CC(C)N1CC=C2C(C#N)=C(N)C(C#N)(C#N)C(c3ccccc3)C2C1 (stereo unspecified)	none (no result: UBC13 inh)
